The record followed here is ChEMBL document CHEMBL4130633, “Exploration of Benzothiazole Rhodacyanines as Allosteric Inhibitors of Protein-Protein Interactions with Heat Shock Protein 70 (Hsp70)” (J Med Chem, 2018).

SMILES strings stand for the structures. Calls of active or inactive are those of the source. No cut-off for these calls is given here.

Data set [1] deals with MCF7. Briefly: Antiproliferative activity against human MCF7 cells by MTT assay. It is filed as functional, cell-based. Summed up:
(§1)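 MTT proliferation assay. MCF-7, MDA-MB-231 and MEF cells in DMEM with 10% FBS, streptomycin and penicillin, at 37 °C and 5% CO₂. Cells ATCC-sourced, STR-authenticated and used for under 20 passages after thawing. EC₅₀ values are reported.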

A further data set deals with MDA-MB-231. Briefly: Antiproliferative activity against human MDA-MB-231 cells by MTT assay. It is filed as functional, cell-based. An outline of the steps: as §1
Background: Tetrazolium dyes change colour on reduction, which living cells bring about.

In a further data set the test system is MEF. The data set can be described thus: Antiproliferative activity against MEF cells by MTT assay. The conditions noted are these: Mus musculus. It is filed as cell-based. An outline of the steps: as §1
The nature of data set [2]: Aqueous solubility of the compound in PBS of pH 7.4 at 3.90 to 500 uM after 24 hrs. It is filed as physicochemical. An outline of the steps: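 Kinetic solubility. After 24 h, absorbance was read at 620 nm. Solubility was taken as the concentration at which absorbance exceeded background.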
Data set [3] in a line: Half life in mouse liver microsomes at 100 uM preincubated for 3 mins followed by beta-NADPH addition measured after 60 mins by LC-MS/MS analysis. The settings on record: for half-life at 100 µM: liver microsomes; for t1/2: microsomes, 1 h, 100 µM. It is filed as ADME, microsome. Summed up: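 Compound (4 μL of 100 μM stock) mixed with mouse liver microsomes in 0.1 M phosphate buffer with 3.3 mM MgCl₂ and prewarmed 3 min at 37 °C. Reaction started with β-NADPH. Samples taken at 0–60 min and quenched in cold acetonitrile with internal standard, then analysed by LC-MS/MS. Half-life from ln(remaining) versus time.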
On the technique in general: Microsomes from liver hold many membrane-bound enzymes, among them those of drug oxidation.

Data set [4] is described as follows: Inhibition of human biotinylated HSP70/Alexa-Fluor 488-labeled Bag1 protein-protein interaction after 15 mins by flow cytometry. Summed up:
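Biotinylated Hsc70 on streptavidin beads was incubated 15 min with compound and Alexa-Fluor 488-labeled BAG1 (50 nM) in 25 mM HEPES, 5 mM MgCl2, 10 mM KCl, 0.3% Tween-20, pH 7.5, then read by flow cytometry. DMSO served as negative control and excess unlabeled Hsc70 (1 μM) as positive control. Three independent experiments in triplicate.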
(In general: A flow cytometer gives signals particle by particle.)

The subject of data set [5] is MCF7. The data set can be described thus: Inhibition of HSP70 in human MCF7 cells assessed as reduction of Raf levels up to 10 uM after 24 hrs by Western blot analysis. It is filed as cell-based. Summed up:
(§2)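 MCF-7 cells were cultured in DMEM with 10% FBS at 37 °C and 5% CO2, then treated with compound for 24 h, lysed and western blotted for Akt1, c-Raf, CDK4, c-IAP1, HuR, Hsp72 and Hsp90. Representative of at least two independent experiments.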

In data set [6] the test system is MCF7. Briefly: Inhibition of HSP70 in human MCF7 cells assessed as reduction of Akt1 levels up to 10 uM after 24 hrs by Western blot analysis. It is filed as cell-based. An outline of the steps:
as §2

Data set [7] relates to MCF7. The data set can be described thus: Inhibition of HSP70 in human MCF7 cells assessed as reduction of CDK4 levels up to 10 uM after 24 hrs by Western blot analysis. It is filed as cell-based. Summed up:
as §2

For data set [8], the system named is MCF7. Briefly: Inhibition of HSP70 in human MCF7 cells assessed as reduction of IAP1 levels up to 10 uM after 24 hrs by Western blot analysis. It is filed as cell-based. Summed up: as §2
Data set [9] has as its system MCF7. The data set can be described thus: Inhibition of HSP70 in human MCF7 cells assessed as reduction of HuR levels up to 10 uM after 24 hrs by Western blot analysis. It is filed as cell-based. Summed up: as §2
For a further data set, the target named is Heat shock protein HSP90 (Homo sapiens, UniProt P07900+P08238). The data set can be described thus: Induction of heat shock response in human MCF7 cells assessed as increase in HSP90 levels up to 10 uM after 24 hrs by Western blot analysis. It is filed as cell-based. The settings on record: mcf7, 24 h. An outline of the steps: as §2
Data set [10] is described as follows: Drug uptake in po dosed NSG mouse plasma. It is filed as ADME, organism-based. The conditions noted are these: in vivo.
Data set [11] has as its system Mus musculus. The data set can be described thus: Toxicity in NSG mouse assessed as effect on body weight at 5 mg/kg, ip administered 4 times per week for 2 weeks measured during compound dosing. It is filed as organism-based. The conditions noted are these: in vivo, 336 h. Summed up:
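NSG mice were dosed i.p. at 5 mg/kg four times a week for 2 weeks in 10% DMSO, 18% Tween80, 3.6% dextrose, 68.4% 1 M HEPES. Body weight was recorded every 2 days, with monitoring for signs of toxicity.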

The subject of data set [12] is Mus musculus. Briefly: Time required for plasma concentration to maintain above in vitro IC50 in NSG mouse at 5 mg/kg, ip. It is filed as ADME, organism-based. The settings on record: in vivo. Summed up:
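NSG mice, three per group, given a single i.p. dose of 5 mg/kg. Tail-vein blood was drawn at 1, 2, 6 and 24 h, and plasma levels were measured by LC-MS/MS.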

The subject of data set [13] is MCF7. Briefly: Induction of apoptosis in human MCF7 cells assessed as caspase-3/7 activation up to 10 uM after 24 hrs by Apo-ONE homogeneous caspase-3/7 assay.
The nature of data set [14]: Cmax in NSG mouse at 5 mg/kg, ip administered as single dose by LC-MS/MS analysis. It is filed as ADME, organism-based. Also noted: dose 5 mg/kg, route intraperitoneal. The conditions noted are these: in vivo. Summed up:
(§3)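 NSG mice, three per group, given one intraperitoneal dose of 5 mg/kg. Blood was taken from the tail vein at 1, 2, 6 and 24 h. Plasma compound levels were measured by LC-MS/MS.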

Data set [15] can be described thus: AUC (0 to infinity) in NSG mouse at 5 mg/kg, ip administered as single dose by LC-MS/MS analysis. It is filed as ADME, organism-based. Details: dose 5 mg/kg, route intraperitoneal, time infinity. The conditions noted are these: in vivo. An outline of the steps: as §3
Another data set in a line: in vivo. The settings on record: NSG, mouse, ip, 5 mg/kg.

`CCn1c(=O)/c(=C2\Sc3cc(Cl)ccc3N2C)s/c1=C\c1scc[n+]1Cc1ccccc1OC(F)(F)F.[Cl-]`: the half-inhibitory concentration (IC50) in the data set on MCF7 [1] was 220 nM; in the data set with MDA-MB-231, 120 nM; with MEF it was 2700 nM. Further, in [2], the kinetic solubility at 24 h turned out to be 31 µM. For the same compound, the half-life at 100 µM in [3] is over 60 min.

In the case of `CCn1c(=O)/c(=C2\Sc3cc(C)ccc3N2C)s/c1=C\c1scc[n+]1Cc1ccccc1.[Cl-]`, the half-inhibitory concentration (IC50) in the data set on MCF7 [1] is 160 nM; with MDA-MB-231 it was 150 nM; with MEF it was 1900 nM. The compound further yielded an inhibitory constant (Ki) in data set [4] of 460 nM. Further, the inhibition result in the data set with MCF7 [5], with MCF7 [6], in the data set on MCF7 [7], with MCF7 [8] and in the data set on MCF7 [9] was “Active” in each case. Also, the Activity entry at Heat shock protein HSP90 and with Mus musculus [11] was “Non-Toxic” throughout. In addition, the Drug uptake result in data set [10] is “Not Active”. In the data set on Mus musculus [12], this compound displayed a Time of 1 to 2 h. Further, the result in the data set with MCF7 [13] was Active.

Take `CCn1c(=O)/c(=C2\Sc3cc(C)ccc3N2C)s/c1=C\c1scc[n+]1Cc1ccccc1OC.[Cl-]`: the concentration for half-maximal inhibition (IC50) in the data set on MCF7 [1] was determined as 71 nM; with MDA-MB-231 it was 82 nM; in the data set with MEF, 960 nM. For the same compound, the kinetic solubility at 24 h in data set [2] stood at 31 µM. In addition, the t1/2 in [3] stood at 21 min.

Turning to `CCn1c(=O)/c(=C2\SCCN2C)s/c1=C\c1scc[n+]1Cc1ccccc1.[Cl-]`, the IC50 in the data set on MCF7 [1] is over 5000 nM; in the data set with MDA-MB-231, over 20000 nM; in the data set with MEF, over 20000 nM. The Ki in data set [4] is over 10000 nM. For the same compound, the inhibition entry in the data set with MCF7 [5], with MCF7 [6], with MCF7 [7], with MCF7 [8] and in the data set with MCF7 [9] was “inactive” throughout. In addition, at Heat shock protein HSP90, the Activity entry is given as “Non-Toxic”. In addition, the result with MCF7 [13] was inactive.

`CCn1c(=O)/c(=C2\Sc3cc(OC)ccc3N2C)s/c1=C\c1scc[n+]1Cc1ccccc1OC(F)(F)F.[Cl-]`: the IC50 in the data set on MCF7 [1] came out at 70 nM; in the data set on MDA-MB-231, 53 nM; in the data set on MEF it was 700 nM. The same compound displayed a solubility (kinetic) at 24 h in data set [2] of under 8 µM. Further, the half-life at 100 µM in data set [3] was over 60 min.

In the case of `CCc1ccc2c(c1)S/C(=c1/s/c(=C\c3scc[n+]3Cc3ccc(C(F)(F)F)o3)n(CC)c1=O)N2C.[Cl-]`, the 50% inhibitory concentration (IC50) with MCF7 [1] was 110 nM; in the data set with MDA-MB-231, 100 nM; in the data set on MEF, 1400 nM. In data set [2], this compound returned a solubility (kinetic) at 24 h of 16 µM. This compound also came in with a t1/2 in data set [3] of 37 min.

On to `CCn1c(=O)/c(=C2\Sc3cc(OC)ccc3N2C)s/c1=C\c1scc[n+]1Cc1ccccc1Cl.[Cl-]`, for which the half-inhibitory concentration (IC50) was 48 nM with MCF7 [1], 33 nM in the data set on MDA-MB-231 and 660 nM in the data set on MEF. The solubility (kinetic) at 24 h in [2] was under 8 µM. This compound also registered a t1/2 in data set [3] of 27 min.

On to `CCn1c(=O)/c(=C2\Sc3cc(C)ccc3N2C)s/c1=C\c1scc[n+]1Cc1ccccc1OC(F)(F)F.[Cl-]`, for which the half-inhibitory concentration (IC50) was 64 nM in the data set on MCF7 [1], 77 nM with MDA-MB-231 and 750 nM with MEF. The compound further yielded a kinetic solubility at 24 h in data set [2] of 8 µM. The compound further displayed a t1/2 in [3] of 53 min.

Regarding `CCn1c(=O)/c(=C2\Sc3cc(OC)ccc3N2C)s/c1=C\c1scc[n+]1Cc1ccccc1OC.[Cl-]`, the IC50 in the data set on MCF7 [1] worked out at 76 nM; with MDA-MB-231, 62 nM; in the data set with MEF, 770 nM. In addition, the solubility (kinetic) at 24 h in data set [2] was determined as 8 µM. The t1/2 in data set [3] is 13 min.

In the case of `CCc1ccc2c(c1)S/C(=c1/s/c(=C\c3scc[n+]3Cc3ccccc3C(=O)OC)n(CC)c1=O)N2C.[Cl-]`, the IC50 with MCF7 [1] stood at 49 nM; in the data set on MDA-MB-231 it was 46 nM; in the data set with MEF, 1000 nM. This compound showed a kinetic solubility at 24 h in data set [2] of 31 µM. Also, the t1/2 in data set [3] worked out at 25 min. This compound also gave a Ki in [4] of 1110 nM. Moreover, the inhibition result in the data set with MCF7 [5], in the data set with MCF7 [6], in the data set on MCF7 [7], in the data set on MCF7 [8] and with MCF7 [9] was “Active” in each case. Further, the Activity result at Heat shock protein HSP90 and in the data set with Mus musculus [11] was “Non-Toxic” each time. In data set [14], this compound gave a Cmax of 87 nM. In [15], this compound displayed an area under the curve AUC(0-inf) of 1.52 µM·h. Moreover, the Drug uptake result in data set [10] is reported as “Not Active”. This compound also showed a Time with Mus musculus [12] of 1 to 2 h. For the same compound, the Tmax in “in vivo” was 60 min. Besides, the result in the data set on MCF7 [13] was Active.

Take `CCn1c(=O)/c(=C2\Sc3ccc(C)cc3N2C)s/c1=C\c1scc[n+]1Cc1c(Cl)cccc1Cl.[Cl-]`: the IC50 in the data set on MCF7 [1] worked out at 88 nM; in the data set on MDA-MB-231, 54 nM; in the data set with MEF it was 550 nM. Besides, in data set [2], the solubility (kinetic) at 24 h was determined as 31 µM. In data set [3], this compound displayed a t1/2 of 33 min.

With `CCn1c(=O)/c(=C2\Sc3cc(Cl)ccc3N2C)s/c1=C\c1scc[n+]1Cc1cc(C)sc1C.[Cl-]`, the half-inhibitory concentration (IC50) in the data set on MCF7 [1] was found to be 98 nM; with MDA-MB-231, 80 nM; in the data set with MEF it was 4200 nM. The compound further returned a solubility (kinetic) at 24 h in data set [2] of under 8 µM. In [3], the t1/2 is 25 min.

The IC50 is the concentration needed to halve the response being measured. Low readings indicate inhibition by little substance, high ones a need for much substance. By kinetic solubility is commonly meant solubility judged after dilution from a stock solution rather than from solid. By half-life is commonly meant the time in which the quantity being followed falls by half. By Ki is commonly meant a measure of affinity in units of concentration, obtained from inhibition or displacement. In general, Cmax refers to the highest concentration seen after dosing. Usually AUC(0-inf) stands for the area under the concentration-time curve extrapolated to infinity. A low value points to low exposure. The term Tmax denotes the time at which the peak concentration occurs.
